High-throughput results as filed in PubChem BioAssay.
EBI2 antag: EBI2 (human) antagonism. inhibition, % at 5 µM. EBI2 beta-arrestin recruitment, luminescence, 7a,25-OHC stimulated. AID 651636. 360,000 compounds, 0.81% hits; in the data active = inhibition above about 38%;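 note: enzyme fragment complementation signal reports receptor beta-arrestin coupling in cells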
APJ antagonist: blocks the human apelin receptor APJ | CHO-K1 APJ beta-arrestin complementation, luminescence | 330,000 compounds, 0.32% hits | AID 2521 | P35414 | inhibition, % at 20 µM;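 active = inhibition above about 40% at 20 µM, limit read from the data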;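 note: cells challenged with 10 nM apelin-13 agonist together with compound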
CXCR6 inh: inhibitors of human CXCR6 receptor. CHO-K1 PathHunter CXCR6 beta-arrestin, luminescence. inhibition, % at 20 µM. 360,000 compounds, 0.36% hits. AID 602244; in the data active = inhibition above about 34%, passing the limit was not always enough;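 note: antagonist mode with CXCL16 agonist at 10 nM final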
HTR2A ag: activates the mouse 5-HT2A serotonin receptor; P35363; 360,000 compounds, 0.66% hits; activation, % at 7.6 µM; CHO-K1 mHTR2A beta-arrestin complementation, luminescence; percent of 30 µM serotonin response;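 active = activation above a run cutoff, the mean activation of all tested compounds plus 3 SD, cut at about 14% in these data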
APJ ag: APJ receptor agonism; 330,000 compounds, 0.11% hits; P35414; activation, % at 20 µM; CHO-K1 APJ PathHunter beta-arrestin, luminescence; 0% DMSO wells, 100% apelin;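 active = activation more than six SD over the plate average, tested at 20 µM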
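Material: CHO-K1 APJ beta-arrestin complementation cell line; Input: cell density 1000 per well; Incubation: compound stimulation 90 min at 25 °C, detection 60 min; Signal: luminescence from split beta-galactosidase complementation, Galacton Star/Emerald II substrate; Controls: DMSO-only wells as negative, 10 nM Apelin-13 as positive control.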
CCR6 antag: antagonists of human CCR6 receptor | P51684 | CHO-K1 CCR6 PathHunter beta-arrestin, luminescence, CCL20-stimulated | inhibition, % at 20 µM | 340,000 compounds, 0.49% hits;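 active = compounds whose inhibition of the agonist-driven luminescence signal at 20 µM reaches about 50%, limit read from the data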;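 note: cells stimulated with CCL20 at 14 nM final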
Target sequence (P51684 whole entry, looked up): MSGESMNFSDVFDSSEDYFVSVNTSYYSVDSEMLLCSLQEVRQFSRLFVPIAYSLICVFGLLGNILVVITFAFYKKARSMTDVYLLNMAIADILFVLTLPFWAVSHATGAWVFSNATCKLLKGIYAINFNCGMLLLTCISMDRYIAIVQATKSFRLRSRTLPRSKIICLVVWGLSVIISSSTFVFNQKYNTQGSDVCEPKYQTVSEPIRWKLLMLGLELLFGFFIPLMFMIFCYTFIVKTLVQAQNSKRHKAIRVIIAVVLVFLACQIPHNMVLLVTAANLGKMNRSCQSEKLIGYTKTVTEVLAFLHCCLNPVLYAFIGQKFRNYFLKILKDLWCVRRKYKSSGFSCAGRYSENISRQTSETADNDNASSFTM
APJ antag confirm: APJ receptor antagonism confirmation; shares compounds with APJ antagonist; APJ beta-arrestin recruitment, luminescence, antagonist mode; inhibition, % at 20 µM; 950 compounds, 66% hits; AID 2766; in the data active = inhibition above about 50%
Of the large screens only hits and unclear results are named; the others gave an inactive call (follow-up assays come after a bar, where shown). Rows were chosen to be rich in hits. Some 2.1% of all compounds tested hit in one or more screens of this group.

Fc1ccc(NC(=S)Nc2ccc(Cl)cc2Cl)cc1	APJ antagonist 57.3 (no result: EBI2 antag, CXCR6 inh, HTR2A ag) | APJ antag confirm 62.6
COc1cc(/C=C2\SC(c3ccc(C)cc3)=NC2=O)ccc1O	APJ antagonist 58, CXCR6 inh 57, CCR6 antag 75 | APJ antag confirm 102
O=C(CCC(=O)Nc1ccc(Br)cc1)N/N=C/c1cc([N+](=O)[O-])ccc1O	APJ antagonist 42, CCR6 antag 65 | APJ antag confirm inactive
O=C(N/N=C/c1cc(Cl)cc([N+](=O)[O-])c1O)NC12CC3CC(CC(C3)C1)C2	APJ antagonist 41.7 | APJ antag confirm 70.1
COc1ccc(Cn2nnnc2C(c2ccccc2Cl)N2CCC(C(N)=O)CC2)cc1 (stereo not drawn)	none
Cc1c(OC(C)C(=O)NCc2ccccn2)ccc2c3c(c(=O)oc12)CCCC3 (stereo not drawn)	none
CC(=O)NNC(=O)c1ccncc1	none
COc1cc(/C=C2/SC(=S)N(CC3CCCO3)C2=O)ccc1O (stereo not drawn)	APJ antagonist 48, CXCR6 inh 42, CCR6 antag 73 | APJ antag confirm 88
CCOc1cc2[nH]c(=O)n(CCCCC(=O)N3CCCCCC3)c(=O)c2cc1OCC	APJ antagonist 44 | APJ antag confirm inactive
O=C(NCc1ccc2[nH]c3c(c2c1)CCCC3)c1ccc(S(=O)(=O)N2CCCC2)cc1	none
CC(=O)C1=C(c2cccc([N+](=O)[O-])c2)N(C(C)=O)n2c(C)nnc2S1	EBI2 antag 58.0, APJ antagonist 106.8, CCR6 antag 69.8 | APJ antag confirm 153.9
CCOc1ccc(N=Nc2ccc(O)c3ncccc23)cc1	none
Cc1cc(C)nc(NS(=O)(=O)c2ccc(NC(=S)NC(=O)C3CCCC3)cc2)n1	APJ antagonist 43 | APJ antag confirm inactive
O=C(O)/C=C/C(=O)N1CCN(Cc2ccc3c(c2)OCO3)CC1	none
NS(=O)(=O)c1ccc(NNC(=O)c2ccc(Br)o2)c([N+](=O)[O-])c1	APJ antagonist 52, CCR6 antag 69 | APJ antag confirm 82
COc1ccc(NS(=O)(=O)c2cc([N+](=O)[O-])ccc2N/N=C\c2c(C)[nH]c3ccccc23)cc1	APJ antagonist 74.9 | APJ antag confirm 99.4
COC(=O)c1cc(OC)c(OC)cc1NC(=S)N1CCOCC1	none
COc1ccccc1N1CCN(C(=O)CCc2ccc(S(=O)(=O)NC(C)C)cc2)CC1	none
NNC(=S)Nc1ccc(S(=O)(=O)N2CCOCC2)cc1	none
CCOC(=O)C1(Cc2ccc(OC)cc2)CCN(S(C)(=O)=O)CC1	none
CN(C)S(=O)(=O)c1ccc(C(=O)Nc2cc3c(cc2C(=O)O)OCCCO3)cc1	none
O=C(CSCC(=O)OCC(=O)c1ccc(Br)cc1)Nc1ccc(Br)cc1	none
Oc1c(C(c2ccccc2Cl)N2CCCC2)ccc2cccnc12 (stereo not drawn)	EBI2 antag 50.9, APJ antagonist 56.4 | APJ antag confirm 55.9
CCOc1cc(/C=C2\SC(=S)N(Nc3ccccc3)C2=O)ccc1O	APJ antagonist 52, CXCR6 inh 44, CCR6 antag 62 | APJ antag confirm 108
CC1=NN(c2ccc(C(=O)OC(C)C)cc2)C(=O)/C1=C\C=C\c1ccco1	APJ antagonist 57.3 | APJ antag confirm 51.0
CN(C)S(=O)(=O)n1cc(/C=C(\NC(=O)c2ccccc2Cl)C(=O)N2CCOCC2)c2ccccc21	APJ antagonist 50 | APJ antag confirm inactive
COc1ccccc1C(=O)NCC(c1ccco1)N1CCc2ccccc21 (stereo not drawn)	none
CCOc1ccc(NC(=O)CC2C(=O)N(CC)C(=S)N2CCN2CCOCC2)cc1 (stereo not drawn)	APJ antagonist 46.3 | APJ antag confirm inactive
Oc1ccc(N=Nc2c(O)ccc3ccccc23)cc1	APJ antagonist 49.6, CCR6 antag 53.9 | APJ antag confirm 71.3
C=CCn1c(=O)/c(=C2/Sc3cc(OC)ccc3N2C)s/c1=C1\C(=O)N(CC)C(=S)N1C	APJ antagonist 49.8 (no result: EBI2 antag, CXCR6 inh, HTR2A ag, CCR6 antag) | APJ antag confirm 75.8
O=C(NCCOC(=O)c1cccs1)c1cccnc1	APJ antagonist 64.5 | APJ antag confirm inactive
CC1Nc2ncnc(N3CCN(c4ccccn4)CC3)c2N(Cc2ccccc2)C1=O (stereo not drawn)	EBI2 antag 44.6, APJ antagonist 64.6, CXCR6 inh 68.5, CCR6 antag 79.0 | APJ antag confirm 109.9
COC(=O)[C@]12CCCCC=C1N(Cc1cccc3ccccc13)C(=O)[C@H](CC(=O)N1CCC(c3ccccc3)CC1)C2	none (no result: APJ antagonist, APJ ag, CCR6 antag)
CC(=O)Nc1ccc(NC(=O)CCC(=O)OCC(=O)c2ccc(C)c([N+](=O)[O-])c2)cc1	APJ antagonist 70 | APJ antag confirm 55
CN(Cc1ccccc1)C(=O)c1ccc(Cc2cn(C)c3ccccc23)nc1	none (no result: APJ antagonist, APJ ag, CCR6 antag)
COC(=O)[C@]1(C)N[C@H](CN(C)C(=O)c2ccc(F)cc2)[C@@H]2C(=O)N(Cc3ccccc3)C(=O)[C@@H]21	none
COc1ccc(-c2cc(-c3nnc(COC(=O)C4CC4)o3)c3ccccc3n2)cc1OC	none
CC(C)CN(C(=O)COc1ccccc1C(=O)NCc1ccccc1)C1CCS(=O)(=O)C1 (stereo not drawn)	none (no result: APJ antagonist, APJ ag, CCR6 antag)
COc1ccc(C=NNc2ccc([N+](=O)[O-])cc2S(=O)(=O)Nc2ccccc2C(=O)O)cc1OC	none
CC(C)(C)OC(=O)N1CCC[C@H]1c1nnc(SCC(=O)Nc2cccc(Cl)c2)o1	none
COc1ccc(CCNC(=O)Cc2ccccc2)cc1OC	APJ antagonist 111.0 | APJ antag confirm inactive
COc1ccc(Nc2nc(Nc3ccc(OC)cc3)nc(-n3[nH]c(=O)c(C)c3C)n2)cc1	APJ antagonist 58 | APJ antag confirm inactive
CCOC(=O)C(C(=O)OCC)c1cc(Br)c2noc3c2c1C(=O)c1ccccc1-3	APJ antagonist 41, CXCR6 inh 78, CCR6 antag 83 | APJ antag confirm 105
CN(Cc1ccccc1)C(=S)NC(=O)c1cccs1	APJ antagonist 40.8 | APJ antag confirm inactive
COc1ccc(Br)c(C(=O)Nc2nc3ccccc3[nH]2)c1	none
CCN(CC)S(=O)(=O)c1cccc(N=Nc2c(O)c3ccccc3oc2=O)c1	APJ antagonist 40.3, CCR6 antag 58.9 | APJ antag confirm inactive
COc1ccc(-c2noc(C3CCCN(C(=O)Nc4ccccc4F)C3)n2)cc1 (stereo not drawn)	none
CCCCCCN1C[C@H](n2cc(C3CC3)nn2)[C@@H](O)C[C@@H]1c1ccc(OC)cc1	none (no result: APJ antagonist, APJ ag, CCR6 antag)
